# Laboratory results reported in ChEMBL document CHEMBL1124499, “Metabolism of 3-(p-chlorophenyl)pyrrolidine. Structural effects in conversion of a prototype gamma-aminobutyric acid prodrug to lactam and gamma-aminobutyric acid type metabolites” (J Med Chem, 1989).
# The source made the active and inactive calls.
# Key:
# [1] = species on record: Mus musculus; assay: Anticonvulsant activity by using bicuculline test in mice; assay type: functional
# [2] = system: Mus musculus; assay: Anticonvulsant activity by using subcutaneous pentylenetetrazole (Metrazol) seizure threshold test in mice; assay type: functional; conditions: for ED50: sc
# [3] = species on record: Mus musculus; assay: Anticonvulsant activity by using maximal electroshock seizure test in mice; assay type: functional
# [4] = species on record: Rattus norvegicus; assay: Amount of metabolite alpha-baclofen lactam produced in liver of rat at a concentration of 700 g of the compound; assay type: functional
# [5] = system: Rattus norvegicus; assay: In vivo formation of baclofen in 0-3 hr after administration of 55 mg/kg of compound intraperitoneally into 1r at; assay type: functional, organism-based; parameters: dose 55 mg/kg
# In short: (§1)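 Male Wistar rats housed in metabolism cages were given 55 mg/kg prodrug ip. Urine was collected at 3 and 6 h and assayed by HPLC/EC; cumulative amount is reported per rat. One rat was decapitated at 3 h, and its brain was homogenized in Tris-KCl and assayed by HPLC/EC.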
# [6] = species on record: Rattus norvegicus; assay: Amount of metabolite alpha-baclofen produced in liver of rat at a concentration of 12000 g of the compound; None detected; assay type: functional, organism-based
# [7] = system: Rattus norvegicus; assay: In vivo formation of baclofen in 3-6h after administration of 55 mg/kg of compound intraperitoneally into 2 rats; assay type: functional, organism-based; parameters: dose 55 mg/kg; in short: as §1
# [8] = system: Rattus norvegicus; assay: In vivo formation of alpha-baclofen in 0-3 hr after administration of 55 mg/kg of compound intraperitoneally into 2 rats; assay type: functional, organism-based; parameters: dose 55 mg/kg; in short: as §1
# [9] = species on record: Rattus norvegicus; assay: Amount of metabolite alpha-baclofen lactam produced in liver of rat at a concentration of 12000 g of the compound; assay type: functional
# [10] = system: Rattus norvegicus; assay: In vivo formation of alpha-baclofen in 3-6h after administration of 55 mg/kg of compound intraperitoneally into 1r at; assay type: functional, organism-based; parameters: dose 55 mg/kg; in short: as §1
# [11] = system: Rattus norvegicus; assay: In vivo formation of baclofen in 0-3 hr after administration of 55 mg/kg of compound intraperitoneally into 2 rats; assay type: functional, organism-based; parameters: dose 55 mg/kg; in short: as §1
# [12] = system: Rattus norvegicus; assay: In vivo formation of alpha-baclofen in 3-6h after administration of 55 mg/kg of compound intraperitoneally into 2 rats; assay type: functional, organism-based; parameters: dose 55 mg/kg; in short: as §1
# [13] = system: Rattus norvegicus; assay: In vivo formation of baclofen in 2 hr after administration of 5.5 mg/kg of compound intraperitoneally into 4 rats; assay type: functional, organism-based; parameters: dose 5.5 mg/kg
# [14] = system: Rattus norvegicus; assay: In vivo formation of baclofen in 4 hr after administration of 5.5 mg/kg of compound intraperitoneally into 4 rats; assay type: functional, organism-based; parameters: dose 5.5 mg/kg
# [15] = system: Rattus norvegicus; assay: Number of rats displaying convulsions by pretreatment with 55 mg/kg of compound (ip) in the presence of isoniazid after 63 mins out of 6 rats tested; assay type: functional
# In short: (§2)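 Male Wistar rats were pretreated with test agent at 55 mg/kg ip (200 mg/mL in saline or DMSO), then given isoniazid 425 mg/kg sc (180 mg/mL in saline).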
# [16] = system: Rattus norvegicus; assay: In vivo formation of baclofen in 3h after administration of 55 mg/kg of compound intraperitoneally into 3 rats; assay type: functional, organism-based; parameters: dose 55 mg/kg; in short: as §1
# [17] = species on record: Rattus norvegicus; assay: Amount of metabolite alpha-baclofen lactam produced in brain of rat at a concentration of 12000 g of the compound; assay type: functional
# [18] = species on record: Rattus norvegicus; assay: Amount of metabolite alpha-baclofen lactam produced in brain of rat at a concentration of 700 g of the compound; assay type: functional
# [19] = species on record: Rattus norvegicus; assay: Amount of metabolite alpha-baclofen produced in liver of rat at a concentration of 700 g of the compound; None detected; assay type: functional, organism-based
# [20] = system: Rattus norvegicus; assay: In vivo formation of baclofen in 3-6h after administration of 55 mg/kg of compound intraperitoneally into 1r at; assay type: functional, organism-based; parameters: dose 55 mg/kg; in short: as §1
# [21] = system: Rattus norvegicus; assay: In vivo formation of alpha-baclofen in 0-3 hr after administration of 55 mg/kg of compound intraperitoneally into 1r at; assay type: functional, organism-based; parameters: dose 55 mg/kg; in short: as §1
# [22] = system: Rattus norvegicus; assay: Number of rats died by pretreatment with 55 mg/kg of compound (ip) in the presence of isoniazid after 63 mins out of 6 rats tested; assay type: functional; in short: as §2
# [23] = species on record: Rattus norvegicus; assay: Amount of metabolite alpha-baclofen produced in brain of rat at a concentration of 700 g of the compound; None detected; assay type: functional, organism-based
# [24] = species on record: Rattus norvegicus; assay: Amount of metabolite alpha-baclofen produced in brain of rat at a concentration of 12000 g of the compound; None detected; assay type: functional, organism-based
# [25] = species on record: Mus musculus; assay: Anticonvulsant activity by using rotarod toxicity test in mice; assay type: functional
# [26] = system: Mus musculus; assay: Anticonvulsant activity by using subcutaneous pentylenetetrazole (Metrazol) seizure threshold test in mice; Inactive; assay type: functional, organism-based
# [27] = species on record: Mus musculus; assay: Anticonvulsant activity by using bicuculline test in mice; Inactive; assay type: functional, organism-based
# [28] = species on record: Rattus norvegicus; assay: Amount of metabolite produced in liver of rat at a concentration of 700 g of the compound; assay type: functional
# [29] = species on record: Rattus norvegicus; assay: Amount of metabolite produced in brain of rat at a concentration of 12000 g of the compound; assay type: functional
# [30] = species on record: Rattus norvegicus; assay: Amount of metabolite produced in liver of rat at a concentration of 12000 g of the compound; assay type: functional
# [31] = species on record: Rattus norvegicus; assay: Amount of metabolite produced in brain of rat at a concentration of 700 g of the compound; assay type: functional
# [32] = system: Rattus norvegicus; assay: Number of rats displaying convulsions by pretreatment with 55 mg/kg of compound (ip) in the presence of isoniazid after 49 mins out of 8 rats tested; assay type: functional; in short: as §2
# [33] = system: Rattus norvegicus; assay: Number of rats died by pretreatment with 55 mg/kg of compound (ip) in the presence of isoniazid after 49 mins out of 8 rats tested; assay type: organism-based; parameters: dose 55 mg/kg; conditions: in vivo; in short: as §2
smiles,measurement,setting,value
NC(=O)CCC/N=C(\c1ccc(Cl)cc1)c1cc(F)ccc1O [PROGABIDE],ED50,[1],20 mg/kg
same,ED50,[2],30 mg/kg
same,ED50,[3],75 mg/kg
Clc1ccc(C2CCNC2)cc1 (centres undefined),Activity,[4],46.7 µg/mL
same,Concentration,[5],2 µg/mL
same,Activity,[6],Not detected
same,Concentration,[7],9.4 µg/mL
same,Concentration,[8],0 µg/mL
same,Activity,[9],24.5 µg/mL
same,Concentration,[10],2.6 µg/mL
same,Concentration,[11],0 µg/mL
same,Concentration,[12],2.3 µg/mL
same,Concentration,[13],0.04 µg/mL
same,Concentration,[14],0.12 µg/mL
same,Activity,[15],6
same,Concentration,[16],24.3 ng/g
same,Activity,[17],0.21 µg/mL
same,Activity,[18],0.5 µg/mL
same,Activity,[19],Not detected
same,Concentration,[20],16 µg/mL
same,Concentration,[21],0.5 µg/mL
same,Activity,[22],0
same,Activity,[23],Not detected
same,Activity,[24],Not detected
CCC1(c2ccccc2)C(=O)NC(=O)NC1=O [PHENOBARBITAL],ED50,[1],38 mg/kg
same,ED50,[2],13 mg/kg
same,TD50,[25],69 mg/kg
same,ED50,[3],22 mg/kg
CCCC(CCC)C(=O)O [VALPROIC ACID],ED50,[1],360 mg/kg
same,ED50,[2],149 mg/kg
O=C1NC(=O)C(c2ccccc2)(c2ccccc2)N1,ED50,[26],inactive
same,ED50,[27],inactive
NCC(CC(=O)O)c1ccc(Cl)cc1 (centres undefined) [BACLOFEN],Activity,[28],0.197 µg/mL
same,Dose,[2],50 mg/kg
same,Activity,[29],0.097 µg/mL
same,Activity,[30],0.13 µg/mL
same,Activity,[31],0.162 µg/mL
same,TD50,[25],47 mg/kg
same,ED50,[3],> 600 mg/kg
O=C1CC(c2ccc(Cl)cc2)CN1 (centres undefined),Activity,[32],2
same,Activity,[28],26.4 µg/mL
same,ED50,[1],143 mg/kg
same,No. of rats died,[33],1
same,ED50,[2],41 mg/kg
same,Activity,[29],0.28 µg/mL
same,Activity,[30],14.6 µg/mL
same,Activity,[31],2.11 µg/mL
same,TD50,[25],117 mg/kg
same,ED50,[3],68 mg/kg
